The test system of assay [1] is BGC-823. Put plainly: Cytotoxicity against human BGC823 cells after 72 hrs by MTT assay. The conditions noted are these: BGC-823, 72 h. In kind it is functional, cell-based. In a few lines:
(§1)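 BGC-823, KB, NCI-H460, HepG2 and SW-480 cells were maintained in RPMI 1640 with 10% FBS at 37 °C, 5% CO2. MTT added from a 5 mg/mL solution for 4 h at 37 °C. Formazan dissolved in DMSO after centrifugation, A540 read.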
On the technique in general: Tetrazolium assays rely on reduction of a dye to a coloured formazan, in cell work by metabolically active cells.

For assay [2], the system named is HeLa. Put plainly: Cytotoxicity against human HeLa cells after 72 hrs by MTT assay. The assay is classed as functional, cell-based. The method, boiled down:
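HeLa cells were cultured in EMEM with 10% FBS at 37 °C, 5% CO2. MTT added from a 5 mg/mL solution for 4 h at 37 °C. Plates centrifuged, formazan dissolved in DMSO, A540 read.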

Assay [3] concerns KB. Put plainly: Cytotoxicity against human KB cells after 72 hrs by MTT assay. In kind it is functional, cell-based. The method, boiled down:
as §1

In assay [4] the test system is U-266. The assay can be described thus: Cytotoxicity against human U266 cells after 72 hrs by MTT assay. The assay is classed as functional, cell-based. The conditions noted are these: U-266, 72 h. The method, boiled down: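 U266 myeloma cells were grown in RPMI 1640 with 15% FBS at 37 °C, 5% CO2. MTT added from a 5 mg/mL solution for 4 h at 37 °C. Plates centrifuged, formazan dissolved in DMSO, absorbance at 540 nm.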

The subject of assay [5] is HL-60. The assay can be described thus: Cytotoxicity against human HL60 cells after 72 hrs by MTT assay. In kind it is functional, cell-based. The conditions noted are these: HL-60, 72 h. In a few lines: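 HL-60 cells grown in IMDM with 20% FBS at 37 °C, 5% CO2. MTT added from a 5 mg/mL solution for 4 h at 37 °C. Plates centrifuged, medium discarded, formazan dissolved in DMSO, absorbance read at 540 nm.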

Assay [6] in a line: Inhibition of chymotrypsin-like activity of human 20s proteasome beta 5 subunit assessed as hydrolysis of fluorogenic substrate.
Assay [7] relates to A549. Put plainly: Cytotoxicity against human A549 cells after 72 hrs by MTT assay. The assay is classed as functional, cell-based. The following applies: A549, 72 h. The method, boiled down:
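A549 cells were cultured in F12-K with 10% FBS at 37 °C, 5% CO2. MTT from a 5 mg/mL solution added for 4 h at 37 °C. Medium removed after centrifugation, formazan taken up in DMSO, read at 540 nm.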

Assay [8] concerns HepG2. The assay can be described thus: Cytotoxicity against human HepG2 cells after 72 hrs by MTT assay. The following applies: HepG2, 72 h. The assay is classed as functional, cell-based. The method, boiled down: as §1
Assay [9] deals with NCI-H460. The assay can be described thus: Cytotoxicity against human H460 cells after 72 hrs by MTT assay. The assay is classed as functional, cell-based. The following applies: NCI-H460, 72 h. In a few lines: as §1
Assay [10] has as its system SK-OV-3. Put plainly: Cytotoxicity against human SKOV3 cells after 72 hrs by MTT assay. In kind it is functional, cell-based. The following applies: SK-OV-3, 72 h. In a few lines:
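SKOV-3 cells were cultured in McCoy's 5A with 10% FBS at 37 °C, 5% CO2. MTT added from a 5 mg/mL solution for 4 h at 37 °C. Formazan dissolved in DMSO, absorbance measured at 540 nm.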

In assay [11] the test system is SW480. Put plainly: Cytotoxicity against human SW480 cells after 72 hrs by MTT assay. The assay is classed as functional, cell-based. The conditions noted are these: SW480, 72 h. In a few lines:
as §1

Usually IC50 stands for the midpoint of a concentration-inhibition curve.

Regarding `CC(C)C[C@H](NC(=O)[C@H](Cc1ccccc1)NC(=O)[C@H]1CCCc2ccccc21)B(O)O`, the IC50 in [1] was 580 nM; in assay [2], 37.5 nM; in assay [3] it was 70 nM; in [4] it was 2.28 nM; in assay [5], 9.55 nM; in [6], 1.2 nM. The IC50 in [7] is 38.5 nM; in assay [8], 60 nM; in assay [9] it was 36 nM; in [10] it was 40 nM; in assay [11], 30 nM.

Regarding `CC(C)C[C@H](NC(=O)[C@H](Cc1ccccc1)NC(=O)c1cccc2c1CCCC2)B(O)O`, the IC50 is 1210 nM in [1]; 23.2 nM in assay [2]; 9.8 nM in assay [3]; 2.95 nM in assay [4]; 9.25 nM in assay [5]; 1.6 nM in assay [6]. The IC50 in assay [7] came to 40.5 nM; in assay [8] it was 13.1 nM; in [9], 21.5 nM; in [10], 60 nM; in assay [11], 30 nM.

These data come from ChEMBL document CHEMBL1137786, “Design, synthesis, biological evaluation, and structure-activity relationship (SAR) discussion of dipeptidyl boronate proteasome inhibitors, part I: comprehensive understanding of the SAR of alpha-amino acid boronates” (J Med Chem, 2009).
